From PubChem BioAssay AID688 (PCMD, 2007)
Among all 27,000 compounds or so, about 250 (0.93%) were called active.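 Rule for the calls: active = mutant luminescence inhibited past about 50% while wild type luminescence and mutant growth stay under set limits (limit read from the data); inconclusive = mutant versus wild type luminescence inhibition gap past a set limit; inactive = the rest.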 For the sample, actives were picked, then their nearest neighbours and some compounds at random.

Assay: mutant yeast GCN4 reporter luminescence inhibitors – S. cerevisiae, eIF2B-epsilon R284H, Beta-Glo luminescence, primary screen (AID 688)
Conditions: GCN4-lacZ luminescence; growth inhibition: measured here: mutant yeast growth, toxicity, concentration not given here; inhibition: stronger effect = higher value, screened at 25 µM (by protocol)
How it was run: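 material = yeast eIF2B-epsilon R284H mutant carrying GCN4–beta-galactosidase fusion | schedule = 16 h growth with compound at 30 °C, 90 min Beta-Glo step | measured by = luminescence and A595 | compound dosing = one concentration, 25 µM, 0.25% DMSO | read-out basis = % inhibition of reporter signal and growth versus controls | buffer or medium = YPD medium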

Which growth inhibition does the source give for `CCCC(C)C(=O)Nc1ccc(NC(C)=O)cc1` (stereo not drawn) here?
Its growth inhibition is 2.78%.

And the inhibition?
The inhibition was 11.4% (inactive).

With `O=C(NCc1ccc(Cl)c(Cl)c1)c1cccnc1` as the compound, how does the growth inhibition read?
Its growth inhibition is -25%.

And the inhibition?
The inhibition was 24.4% (inactive).

With `CN(Cc1nc2ccccc2c(=O)[nH]1)Cc1cc(=O)oc2ccc3ccccc3c12` as the compound, how does the growth inhibition read?
The growth inhibition was 9.38%.

What about the inhibition of the same compound?
The inhibition was 16.8% (inactive).

Which growth inhibition does the source give for `Cc1cc(Oc2ccccc2)nc(N2CCOCC2)n1` here?
The growth inhibition was 5.41%.

What about the inhibition of the same compound?
The inhibition was 12.4% (inactive).

With `Cc1c(Nc2nc3ccccc3nc2NS(=O)(=O)c2cccs2)c(=O)n(-c2ccccc2)n1C` as the compound, how does the growth inhibition read?
The growth inhibition was 5%.

And the inhibition?
The inhibition was -33.1% (inactive).

Which growth inhibition does the source give for `CC(=O)NC1(c2cccc(F)c2)CCN(CC(=O)NC(C)C)CC1` here?
The growth inhibition was 4.55%.

And the inhibition?
The inhibition was 8.86% (inactive).

For `CCn1nnc(NC(=O)c2cc(Cl)c(OC)c(Cl)c2)n1`, which growth inhibition is on record?
Its growth inhibition is 18.5%.

And the inhibition?
The inhibition was 17.4% (inactive).

What does the source list for `Cc1cc(N2CCN(S(=O)(=O)c3ccc(C)c(C)c3)CC2)c2ccccc2n1`?
growth inhibition: 3.23%; inhibition: 10.4% (inactive)

For `CC1=C(C(=O)Nc2ccccc2)C(c2ccco2)C(C#N)=C(SCC(N)=O)N1` (stereo not drawn), which growth inhibition is on record?
The growth inhibition was -15%.

What about the inhibition of the same compound?
The inhibition was 11.1% (inactive).

What does the source list for `C[C@H](NC(=O)OC(C)(C)C)c1nnc(SCC(=O)Nc2ccc(Br)cc2)o1`?
growth inhibition: -11.1%; inhibition: 14.5% (inactive)

For `COc1ccccc1N=C1SC(C)CN1C(=O)C1CCC1` (stereo not drawn), which growth inhibition is on record?
The growth inhibition was 4.55%.

And the inhibition?
The inhibition was 26.9% (inactive).

With `Cc1nc(N2CCOCC2)nc2c1CCCC2` as the compound, how does the growth inhibition read?
The growth inhibition was 15%.

What about the inhibition of the same compound?
The inhibition was 16.9% (inactive).

Which results are given for `Cc1c(C(=O)CN2CCOCC2)[nH]c2ccccc12`?
growth inhibition: 18.5%; inhibition: 16.8% (inactive)

Which results are given for `Cc1cccc2c(=O)n3c(nc12)CCCCC3`?
growth inhibition: 25.8%; inhibition: 13.2% (inactive)

For `CCOC(=O)CSc1nnc(CNC(=O)Cc2ccccc2)n1-c1ccccc1OC`, which growth inhibition is on record?
The growth inhibition was -1.72%.

What about the inhibition of the same compound?
The inhibition was 36.1% (inactive).

With `CC(C)(C)NC(=O)Cn1c(SCC(=O)Nc2nccs2)nc2ccccc21` as the compound, how does the growth inhibition read?
The growth inhibition was -29.4%.

And the inhibition?
Its inhibition is 0.21% (inactive).

With `O=C(c1ccc2c(c1)OCO2)N1CCN(C(=O)c2ccco2)CC1` as the compound, how does the growth inhibition read?
Its growth inhibition is 16.7%.

And the inhibition?
The inhibition was 35.7% (inactive).

For `Cc1cc(C)n(-c2cc(Oc3ccccc3)ncn2)n1`, which growth inhibition is on record?
Its growth inhibition is -5.56%.

What about the inhibition of the same compound?
The inhibition was 0% (inactive).

For `CC(=O)OCc1cc2cc(C)ccc2[nH]c1=O`, which growth inhibition is on record?
The growth inhibition was -2.5%.

And the inhibition?
Its inhibition is -23.7% (inactive).

With `CC/C(=N\O)C(C)(C)/[N+]([O-])=C/c1ccc(Br)cc1` as the compound, how does the growth inhibition read?
The growth inhibition was 5.26%.

What about the inhibition of the same compound?
Its inhibition is 9.15% (inactive).

Which results are given for `O=C1CCCc2nn(-c3ccccc3)nc21`?
growth inhibition: 7.14%; inhibition: 6.25% (inactive)

What does the source list for `COc1ccc(CN(CC(=O)NC2CCCC2)C(=O)CCC(=O)Nc2cc(C)on2)cc1`?
growth inhibition: -15.6%; inhibition: -35.1% (inactive)

Which inhibition does the source give for `CCOCCn1c(C(C)C)nc2ccccc21` here?
The inhibition was -14.4% (inactive).

With `C=CCn1c(SCCOc2ccc(OC)cc2)nnc1C(NC(=O)c1ccc(OC)cc1)C(C)C` (stereo not drawn) as the compound, how does the growth inhibition read?
Its growth inhibition is -10%.

And the inhibition?
Its inhibition is 21.4% (inactive).

Which inhibition does the source give for `CCOC(=O)CSc1nncc2ccc(OC)c(OC)c12` here?
Its inhibition is 50.1% (active).

For `CCOC(=O)c1ccccc1NS(=O)(=O)c1ccc(OC)cc1`, which growth inhibition is on record?
Its growth inhibition is 10.5%.

What about the inhibition of the same compound?
Its inhibition is -13% (inactive).

What does the source list for `CCC(=O)N(Cc1cc2cc(OC)ccc2[nH]c1=O)c1ccccc1C`?
growth inhibition: 3.45%; inhibition: 5.99% (inactive)

For `O=C(CS(=O)(=O)Cc1ccccc1)Nc1cccnc1`, which inhibition is on record?
The inhibition was 11.1% (inactive).

Which inhibition does the source give for `Cc1cc(C)n(C(=O)CCNC(=O)c2ccccc2Cl)n1` here?
The inhibition was -0.54% (inactive).

Which results are given for `CCOCN(C(=O)Cn1c(C(C)O)nc2ccccc21)c1c(C)cccc1CC` (stereo not drawn)?
growth inhibition: -7.69%; inhibition: 20.1% (inactive)

Which growth inhibition does the source give for `CCN(CC)CCCN1C(=O)C(=O)/C(=C(/O)c2c(C)nc3ccccn23)C1c1ccc(C)o1` (stereo not drawn) here?
Its growth inhibition is 3.45%.

What about the inhibition of the same compound?
The inhibition was 7.68% (inactive).

Which growth inhibition does the source give for `O=C(Nc1cccnc1)c1noc2c1CCCCC2` here?
Its growth inhibition is 3.45%.

What about the inhibition of the same compound?
Its inhibition is 69% (active).

Which growth inhibition does the source give for `CC(C)CC(N=C1NC(C)(C)Cc2ccccc21)C(=O)O` (stereo not drawn) here?
Its growth inhibition is 21.1%.

What about the inhibition of the same compound?
The inhibition was 6.22% (inactive).

Which results are given for `O=C1c2ccccc2C(=O)N1CCCc1nc(-c2ccccc2)no1`?
growth inhibition: -5.56%; inhibition: -17.2% (inactive)

Which results are given for `O=C(c1cccc2ccccc12)N1CCN(c2ccccc2F)CC1`?
growth inhibition: 10.7%; inhibition: 8.17% (inactive)

For `O=C(NCC(=O)N(Cc1cccs1)C(C(=O)NC1CCCCC1)c1ccco1)c1cccs1` (stereo not drawn), which growth inhibition is on record?
The growth inhibition was -12.9%.

What about the inhibition of the same compound?
The inhibition was 9.07% (inactive).

With `CCOC(=O)C1=C(CSc2nnnn2C)N(C)C(=O)NC1c1ccccc1` (stereo not drawn) as the compound, how does the growth inhibition read?
The growth inhibition was -2.7%.

And the inhibition?
The inhibition was 19.9% (inactive).

Which results are given for `C/C(=N\NS(=O)(=O)c1ccc(Br)cc1)c1cccs1`?
growth inhibition: 2.78%; inhibition: 11% (inactive)

Which growth inhibition does the source give for `COc1ccc(C2N=C(N)N=C(N)N2c2ccccc2)cc1OC` (stereo not drawn) here?
Its growth inhibition is -25%.

What about the inhibition of the same compound?
Its inhibition is -6.05% (inactive).

Which growth inhibition does the source give for `COCCNC(=O)COc1ccccc1C` here?
The growth inhibition was 6.67%.

What about the inhibition of the same compound?
The inhibition was 9.39% (inactive).

Which growth inhibition does the source give for `Cc1ccc(C2=CSC3=NS(=O)(=O)CCN23)cc1C` here?
Its growth inhibition is -2.38%.

And the inhibition?
The inhibition was 1.24% (inactive).
